{
  "source": "ChEMBL document CHEMBL5303300",
  "about": "“EUbOPEN Chemogenomics Library - Multiplex” (2023)",
  "key": {"Fibroblast": {"test_system": "Fibroblast", "assay": "Multiplex assay against human fibroblast", "type": "toxicity, cell-based", "settings": "number of replicates 2", "how_it_was_run": "(§1)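 Phenotypes for tubulin, mitochondrial mass and membrane permeability are expressed as per cents of healthy-nucleus cells. Cells were stained live at seeding with Hoechst33342, BioTracker Green Microtubule Cytoskeleton Dye, MitoTracker Red and Annexin V Alexa Fluor 680, then imaged after compound addition on a CQ1 microscope at 37°C and 5% CO2. Machine-learning gating in CellPathfinder separated Hoechst high-intensity objects from normal cells, divided normal cells by nuclear state (healthy, pyknosed, fragmented) and divided pyknosed cells into mitotic or apoptotic.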"}, "HEK-293T": {"test_system": "HEK-293T", "assay": "Multiplex assay against HEK293T", "type": "toxicity, cell-based", "settings": "human, number of replicates 2", "how_it_was_run": "as §1"}, "[1]": {"settings": "12 h, 1 µM, compound concentration 1 uM"}, "[2]": {"settings": "12 h, 10 µM, compound concentration 10 uM"}, "[3]": {"settings": "24 h, 1 µM, compound concentration 1 uM"}, "[4]": {"settings": "24 h, 10 µM, compound concentration 10 uM"}, "[5]": {"settings": "48 h, 1 µM, compound concentration 1 uM"}, "[6]": {"settings": "48 h, 10 µM, compound concentration 10 uM"}},
  "note": "Several values for one entry are separate records, joined by “and”; a condition that tells them apart may be missing. Identical values can stand only once.",
  "data": [
    {"smiles": "COc1cc(N2CCN(C)CC2)ccc1Nc1ncc2c(n1)N(C)c1ccccc1C(=O)N2CC(F)(F)F", "values": [
      {"measurement": "Population Apoptotic (%)", "setting": "Fibroblast; [1]", "result": "50% and 44%"},
      {"measurement": "Population Fragmented Nuclei (%)", "setting": "Fibroblast; [1]", "result": "14% and 10%"},
      {"measurement": "Population Healthy Nuclei (%)", "setting": "Fibroblast; [1]", "result": "74% and 76%"},
      {"measurement": "Population Hoechst High Intensity Objects (%)", "setting": "Fibroblast; [1]", "result": 0, "unit": "%"},
      {"measurement": "Population Membrane Permeable-Phenotype (%)", "setting": "Fibroblast; [1]", "result": "1% and 2%"},
      {"measurement": "Population Mitochondria Different-Phenotype (%)", "setting": "Fibroblast; [1]", "result": 1, "unit": "%"},
      {"measurement": "Population Mitotic Cells (%)", "setting": "Fibroblast; [1]", "result": "50% and 55%"},
      {"measurement": "Population Normal (%)", "setting": "Fibroblast; [1]", "result": 100, "unit": "%"},
      {"measurement": "Population Pyknosed Nuclei (%)", "setting": "Fibroblast; [1]", "result": "10% and 13%"},
      {"measurement": "Population Tubulin-Different-Phenotype (%)", "setting": "Fibroblast; [1]", "result": "32% and 20%"},
      {"measurement": "Total Cell Count", "setting": "Fibroblast; [1]", "result": "214 and 269"},
      {"measurement": "Population Apoptotic (%)", "setting": "Fibroblast; [2]", "result": "27% and 35%"},
      {"measurement": "Population Fragmented Nuclei (%)", "setting": "Fibroblast; [2]", "result": "45% and 17%"},
      {"measurement": "Population Healthy Nuclei (%)", "setting": "Fibroblast; [2]", "result": "40% and 66%"},
      {"measurement": "Population Hoechst High Intensity Objects (%)", "setting": "Fibroblast; [2]", "result": "4% and 0%"},
      {"measurement": "Population Membrane Permeable-Phenotype (%)", "setting": "Fibroblast; [2]", "result": "1% and 3%"},
      {"measurement": "Population Mitochondria Different-Phenotype (%)", "setting": "Fibroblast; [2]", "result": "7% and 11%"},
      {"measurement": "Population Mitotic Cells (%)", "setting": "Fibroblast; [2]", "result": "72% and 64%"},
      {"measurement": "Population Normal (%)", "setting": "Fibroblast; [2]", "result": "95% and 100%"},
      {"measurement": "Population Pyknosed Nuclei (%)", "setting": "Fibroblast; [2]", "result": "14% and 16%"},
      {"measurement": "Population Tubulin-Different-Phenotype (%)", "setting": "Fibroblast; [2]", "result": "57% and 67%"},
      {"measurement": "Total Cell Count", "setting": "Fibroblast; [2]", "result": "330 and 243"},
      {"measurement": "Population Apoptotic (%)", "setting": "Fibroblast; [3]", "result": "75% and 29%"},
      {"measurement": "Population Fragmented Nuclei (%)", "setting": "Fibroblast; [3]", "result": "17% and 18%"},
      {"measurement": "Population Healthy Nuclei (%)", "setting": "Fibroblast; [3]", "result": "77% and 73%"},
      {"measurement": "Population Hoechst High Intensity Objects (%)", "setting": "Fibroblast; [3]", "result": 0, "unit": "%"},
      {"measurement": "Population Membrane Permeable-Phenotype (%)", "setting": "Fibroblast; [3]", "result": 1, "unit": "%"},
      {"measurement": "Population Mitochondria Different-Phenotype (%)", "setting": "Fibroblast; [3]", "result": "1% and 3%"},
      {"measurement": "Population Mitotic Cells (%)", "setting": "Fibroblast; [3]", "result": "25% and 70%"},
      {"measurement": "Population Normal (%)", "setting": "Fibroblast; [3]", "result": "99% and 100%"},
      {"measurement": "Population Pyknosed Nuclei (%)", "setting": "Fibroblast; [3]", "result": "5% and 8%"},
      {"measurement": "Population Tubulin-Different-Phenotype (%)", "setting": "Fibroblast; [3]", "result": "33% and 18%"},
      {"measurement": "Total Cell Count", "setting": "Fibroblast; [3]", "result": "241 and 300"},
      {"measurement": "Population Apoptotic (%)", "setting": "Fibroblast; [4]", "result": "62% and 44%"},
      {"measurement": "Population Fragmented Nuclei (%)", "setting": "Fibroblast; [4]", "result": "41% and 15%"},
      {"measurement": "Population Healthy Nuclei (%)", "setting": "Fibroblast; [4]", "result": "47% and 69%"},
      {"measurement": "Population Hoechst High Intensity Objects (%)", "setting": "Fibroblast; [4]", "result": "5% and 0%"},
      {"measurement": "Population Membrane Permeable-Phenotype (%)", "setting": "Fibroblast; [4]", "result": 2, "unit": "%"},
      {"measurement": "Population Mitochondria Different-Phenotype (%)", "setting": "Fibroblast; [4]", "result": "27% and 34%"},
      {"measurement": "Population Mitotic Cells (%)", "setting": "Fibroblast; [4]", "result": "37% and 55%"},
      {"measurement": "Population Normal (%)", "setting": "Fibroblast; [4]", "result": "94% and 100%"},
      {"measurement": "Population Pyknosed Nuclei (%)", "setting": "Fibroblast; [4]", "result": "10% and 15%"},
      {"measurement": "Population Tubulin-Different-Phenotype (%)", "setting": "Fibroblast; [4]", "result": "69% and 78%"},
      {"measurement": "Total Cell Count", "setting": "Fibroblast; [4]", "result": "294 and 218"},
      {"measurement": "Population Apoptotic (%)", "setting": "Fibroblast; [5]", "result": "70% and 45%"},
      {"measurement": "Population Fragmented Nuclei (%)", "setting": "Fibroblast; [5]", "result": "23% and 16%"},
      {"measurement": "Population Healthy Nuclei (%)", "setting": "Fibroblast; [5]", "result": "72% and 77%"},
      {"measurement": "Population Hoechst High Intensity Objects (%)", "setting": "Fibroblast; [5]", "result": 0, "unit": "%"},
      {"measurement": "Population Membrane Permeable-Phenotype (%)", "setting": "Fibroblast; [5]", "result": "2% and 1%"},
      {"measurement": "Population Mitochondria Different-Phenotype (%)", "setting": "Fibroblast; [5]", "result": 1, "unit": "%"},
      {"measurement": "Population Mitotic Cells (%)", "setting": "Fibroblast; [5]", "result": "30% and 55%"},
      {"measurement": "Population Normal (%)", "setting": "Fibroblast; [5]", "result": "100% and 99%"},
      {"measurement": "Population Pyknosed Nuclei (%)", "setting": "Fibroblast; [5]", "result": "4% and 6%"},
      {"measurement": "Population Tubulin-Different-Phenotype (%)", "setting": "Fibroblast; [5]", "result": "17% and 10%"},
      {"measurement": "Total Cell Count", "setting": "Fibroblast; [5]", "result": "249 and 315"},
      {"measurement": "Population Apoptotic (%)", "setting": "Fibroblast; [6]", "result": "76% and 79%"},
      {"measurement": "Population Fragmented Nuclei (%)", "setting": "Fibroblast; [6]", "result": "42% and 17%"},
      {"measurement": "Population Healthy Nuclei (%)", "setting": "Fibroblast; [6]", "result": "50% and 72%"},
      {"measurement": "Population Hoechst High Intensity Objects (%)", "setting": "Fibroblast; [6]", "result": "4% and 1%"},
      {"measurement": "Population Membrane Permeable-Phenotype (%)", "setting": "Fibroblast; [6]", "result": "0% and 4%"},
      {"measurement": "Population Mitochondria Different-Phenotype (%)", "setting": "Fibroblast; [6]", "result": "28% and 18%"},
      {"measurement": "Population Mitotic Cells (%)", "setting": "Fibroblast; [6]", "result": "23% and 20%"},
      {"measurement": "Population Normal (%)", "setting": "Fibroblast; [6]", "result": "95% and 98%"},
      {"measurement": "Population Pyknosed Nuclei (%)", "setting": "Fibroblast; [6]", "result": "7% and 10%"},
      {"measurement": "Population Tubulin-Different-Phenotype (%)", "setting": "Fibroblast; [6]", "result": "68% and 71%"},
      {"measurement": "Total Cell Count", "setting": "Fibroblast; [6]", "result": "288 and 232"},
      {"measurement": "Population Apoptotic (%)", "setting": "HEK-293T; [1]", "result": "31% and 35%"},
      {"measurement": "Population Fragmented Nuclei (%)", "setting": "HEK-293T; [1]", "result": "3% and 2%"},
      {"measurement": "Population Healthy Nuclei (%)", "setting": "HEK-293T; [1]", "result": "87% and 86%"},
      {"measurement": "Population Hoechst High Intensity Objects (%)", "setting": "HEK-293T; [1]", "result": "5% and 6%"},
      {"measurement": "Population Membrane Permeable-Phenotype (%)", "setting": "HEK-293T; [1]", "result": 3, "unit": "%"},
      {"measurement": "Population Mitochondria Different-Phenotype (%)", "setting": "HEK-293T; [1]", "result": "20% and 16%"},
      {"measurement": "Population Mitotic Cells (%)", "setting": "HEK-293T; [1]", "result": "68% and 64%"},
      {"measurement": "Population Normal (%)", "setting": "HEK-293T; [1]", "result": "94% and 93%"},
      {"measurement": "Population Pyknosed Nuclei (%)", "setting": "HEK-293T; [1]", "result": "9% and 10%"},
      {"measurement": "Population Tubulin-Different-Phenotype (%)", "setting": "HEK-293T; [1]", "result": "86% and 78%"},
      {"measurement": "Total Cell Count", "setting": "HEK-293T; [1]", "result": "866 and 792"},
      {"measurement": "Population Apoptotic (%)", "setting": "HEK-293T; [2]", "result": "55% and 51%"},
      {"measurement": "Population Fragmented Nuclei (%)", "setting": "HEK-293T; [2]", "result": "1% and 3%"},
      {"measurement": "Population Healthy Nuclei (%)", "setting": "HEK-293T; [2]", "result": "81% and 83%"},
      {"measurement": "Population Hoechst High Intensity Objects (%)", "setting": "HEK-293T; [2]", "result": "13% and 12%"},
      {"measurement": "Population Membrane Permeable-Phenotype (%)", "setting": "HEK-293T; [2]", "result": "5% and 4%"},
      {"measurement": "Population Mitochondria Different-Phenotype (%)", "setting": "HEK-293T; [2]", "result": "49% and 52%"},
      {"measurement": "Population Mitotic Cells (%)", "setting": "HEK-293T; [2]", "result": "44% and 48%"},
      {"measurement": "Population Normal (%)", "setting": "HEK-293T; [2]", "result": "86% and 87%"},
      {"measurement": "Population Pyknosed Nuclei (%)", "setting": "HEK-293T; [2]", "result": "16% and 13%"},
      {"measurement": "Population Tubulin-Different-Phenotype (%)", "setting": "HEK-293T; [2]", "result": 95, "unit": "%"},
      {"measurement": "Total Cell Count", "setting": "HEK-293T; [2]", "result": "412 and 483"},
      {"measurement": "Population Apoptotic (%)", "setting": "HEK-293T; [3]", "result": "27% and 32%"},
      {"measurement": "Population Fragmented Nuclei (%)", "setting": "HEK-293T; [3]", "result": "3% and 5%"},
      {"measurement": "Population Healthy Nuclei (%)", "setting": "HEK-293T; [3]", "result": "90% and 86%"},
      {"measurement": "Population Hoechst High Intensity Objects (%)", "setting": "HEK-293T; [3]", "result": 7, "unit": "%"},
      {"measurement": "Population Membrane Permeable-Phenotype (%)", "setting": "HEK-293T; [3]", "result": 2, "unit": "%"}
    ]}
  ]
}
